Test results as given in ChEMBL document CHEMBL3785069, “Tumour-specific cytotoxicity and structure-activity relationships of novel 1-[3-(2-methoxyethylthio)propionyl]-3,5-bis(benzylidene)-4-piperidones” (Bioorg Med Chem, 2016).
Calls of active or inactive are those of the source. No cut-off for these calls is given here.

Legend:
[1] = Cytotoxicity against human Molt4/C8 cells after 72 hrs by MTT assay; format: functional, cell-based; settings: MOLT-4, 72 h
Procedure, shortened: (§1)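 Leukemic cells exposed to a concentration series of each compound in RPMI 1640 medium at 37 °C, 72 h for Molt4/C8 and CEM, 48 h for L1210.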

CCRF-CEM = assay: Cytotoxicity against human CEM cells after 72 hrs by MTT assay; format: functional, cell-based; procedure, shortened: as §1
L1210 = assay: Cytotoxicity against mouse L1210 cells after 48 hrs by MTT assay; format: functional, cell-based; settings: L1210, 48 h; procedure, shortened: as §1
[2] = Cytotoxicity against human HSC2 cells after 48 hrs by MTT assay; format: functional; settings: HSC-2, 48 h
Procedure, shortened: (§2)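 Oral carcinoma (HSC-2, HSC-3, HSC-4) and nonmalignant HGF and HPLF cells incubated with graded compound concentrations at 37 °C for 48 h in DMEM plus 10% heat-inactivated FBS. Viability read by MTT. CC50 from duplicate runs, differing by under 10% at each concentration.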

[3] = Cytotoxicity against human HSC3 cells after 48 hrs by MTT assay; format: functional; settings: HSC-3, 48 h; procedure, shortened: as §2
[4] = Cytotoxicity against human HSC4 cells after 48 hrs by MTT assay; format: functional; settings: HSC-4, 48 h; procedure, shortened: as §2
[5] = Cytotoxicity against human HGF cells after 48 hrs by MTT assay; format: cell-based; procedure, shortened: as §2
[6] = Cytotoxicity against human HPLF cells after 48 hrs by MTT assay; format: cell-based; procedure, shortened: as §2
HSC-2 [7] = assay: Selectivity index, ratio of average CC50 for human HGF and HPLF cells to CC50 for human HSC2 cells; settings: pooled result: one value given for 2 cell lines, strains, targets or settings
HSC-3 [8] = assay: Selectivity index, ratio of average CC50 for human HGF and HPLF cells to CC50 for human HSC3 cells; settings: pooled result: one value given for 2 cell lines, strains, targets or settings
HSC-4 [9] = assay: Selectivity index, ratio of average CC50 for human HGF and HPLF cells to CC50 for human HSC4 cells; settings: pooled result: one value given for 2 cell lines, strains, targets or settings
HSC-2 [10] = assay: Induction of apoptosis in human HSC2 cells assessed as PARP1 cleavage at 0.4 uM after 24 hrs by SDS-PAGE method; format: functional, cell-based
Procedure, shortened: (§3)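 HSC-2 cells grown in 6-well plates for 24 h, then exposed to 0.1, 0.2, 0.3 and 0.4 µM for 24 h. Cells scraped into lysis buffer and run on 8% SDS-PAGE, then transferred to PVDF. Cleaved PARP (Asp214) detected with a human-specific antibody on X-ray film.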

HSC-2 [11] = assay: Induction of apoptosis in human HSC2 cells assessed as PARP1 cleavage after 24 hrs by SDS-PAGE method; format: functional, cell-based; procedure, shortened: as §3
HSC-2 [12] = assay: Potency index, ratio of CC50 for mephalan to CC50 for test compound against human HSC2 cells; format: functional
HSC-3 [13] = assay: Potency index, ratio of CC50 for mephalan to CC50 for test compound against human HSC3 cells; format: functional
HSC-4 [14] = assay: Potency index, ratio of CC50 for mephalan to CC50 for test compound against human HSC4 cells; format: functional
HSC-2 [15] = assay: Induction of apoptosis in human HSC2 cells assessed as cell death after 24 hrs by Annexin-V-FITC/PI-based flow cytometric analysis; format: functional
Procedure, shortened: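 HSC-2 cells treated in RPMI for 24 h at 37 °C at 0.5, 1.0 and 2.0 µM. Early and late apoptotic fractions measured by flow cytometry after Annexin-V-FITC/propidium iodide staining.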

SMILES | IC50 [1] | IC50 (CCRF-CEM) | IC50 (L1210) | CC50 [2] | CC50 [3] | CC50 [4] | CC50 at 48 h [5] | CC50 at 48 h [6] | Selectivity Index (HSC-2 [7]) | Selectivity Index (HSC-3 [8]) | Selectivity Index (HSC-4 [9]) | Activity (HSC-2 [10]) | Activity (HSC-2 [11]) | Ratio (HSC-2 [12]) | Ratio (HSC-3 [13]) | Ratio (HSC-4 [14]) | Activity (HSC-2 [15])
COCCSCCC(=O)N1C/C(=C\c2ccccc2)C(=O)/C(=C/c2ccccc2)C1 | 1340 nM | 1230 nM | 3000 nM | 1300 nM | 1470 nM | 1220 nM | 9670 nM | 7580 nM | 6.64 | 5.87 | 7.07 | – | – | – | – | – | –
COCC[S+]([O-])CCC(=O)N1C/C(=C\c2ccccc2)C(=O)/C(=C/c2ccccc2)C1 (configuration not stated) | 1620 nM | 1290 nM | 4910 nM | 580 nM | 2100 nM | 1020 nM | 9090 nM | 9100 nM | 15.7 | 4.33 | 8.92 | – | – | – | – | – | –
COCCSCCC(=O)N1C/C(=C\c2ccc(F)cc2)C(=O)/C(=C/c2ccc(F)cc2)C1 | 1720 nM | 1600 nM | 5850 nM | 760 nM | 1190 nM | 560 nM | 5270 nM | 4990 nM | 6.75 | 4.31 | 9.16 | – | – | – | – | – | –
COCC[S+](C)CCC(=O)N1C/C(=C\c2ccccc2)C(=O)/C(=C/c2ccccc2)C1.F[B-](F)(F)F (configuration not stated) | 1340 nM | 1400 nM | 3450 nM | 1560 nM | 1430 nM | 1360 nM | 10100 nM | 6250 nM | 5.24 | 5.72 | 6.02 | – | – | – | – | – | –
COCCSCCC(=O)N1C/C(=C\c2ccc(OC)cc2)C(=O)/C(=C/c2ccc(OC)cc2)C1 | 7080 nM | 6310 nM | 13200 nM | 1970 nM | 2270 nM | 1630 nM | 17200 nM | 15500 nM | 8.33 | 7.23 | 10.1 | – | – | – | – | – | –
COCCS(=O)(=O)CCC(=O)N1C/C(=C\c2ccc(F)cc2)C(=O)/C(=C/c2ccc(F)cc2)C1 | 1120 nM | 610 nM | 2450 nM | – | – | – | – | – | – | – | – | – | – | – | – | – | –
COCCSCCC(=O)N1C/C(=C\c2ccc(OC)c(OC)c2)C(=O)/C(=C/c2ccc(OC)c(OC)c2)C1 | 1810 nM | 1840 nM | 1570 nM | 400 nM | 1220 nM | 860 nM | 9830 nM | 8070 nM | 22.4 | 7.34 | 10.4 | Active | – | – | – | – | –
COCCSCCC(=O)N1C/C(=C\c2ccc(Cl)cc2)C(=O)/C(=C/c2ccc(Cl)cc2)C1 | 1730 nM | 1240 nM | 3440 nM | 1090 nM | 1030 nM | 810 nM | 5240 nM | 5970 nM | 5.15 | 5.45 | 6.93 | – | – | – | – | – | –
COCCOCCC(=O)N1C/C(=C\c2ccccc2)C(=O)/C(=C/c2ccccc2)C1 | 1840 nM | 1760 nM | 6240 nM | 1010 nM | 1320 nM | 1220 nM | 9240 nM | 8840 nM | 8.95 | 6.85 | 7.41 | – | – | – | – | – | –
COCCS(=O)(=O)CCC(=O)N1C/C(=C\c2ccccc2)C(=O)/C(=C/c2ccccc2)C1 | 1660 nM | 1140 nM | 2670 nM | 1460 nM | 1190 nM | 1300 nM | 9590 nM | 8430 nM | 6.17 | 7.57 | 6.93 | – | – | – | – | – | –
COCCSCCC(=O)N1C/C(=C\c2ccc([N+](=O)[O-])cc2)C(=O)/C(=C/c2ccc([N+](=O)[O-])cc2)C1 | 1370 nM | 1290 nM | 2130 nM | 400 nM | 390 nM | 300 nM | 3520 nM | 2590 nM | 7.65 | 7.85 | 10.2 | – | Dose-dependent effect | 35 | 35 | 35 | Dose-dependent effect
COCC[S+]([O-])CCC(=O)N1C/C(=C\c2ccc(F)cc2)C(=O)/C(=C/c2ccc(F)cc2)C1 (configuration not stated) | 1280 nM | 830 nM | 3330 nM | 690 nM | 1010 nM | 700 nM | 4830 nM | 4210 nM | 6.55 | 4.48 | 6.46 | – | – | – | – | – | –
COCCSCCC(=O)N1C/C(=C\c2ccc(C)cc2)C(=O)/C(=C/c2ccc(C)cc2)C1 | 2660 nM | 1950 nM | 4900 nM | 1450 nM | 1700 nM | 1200 nM | 10300 nM | 9170 nM | 6.72 | 5.73 | 8.12 | – | – | – | – | – | –
N[C@@H](Cc1ccc(N(CCCl)CCCl)cc1)C(=O)O [MELPHALAN] | 3480 nM | 1740 nM | 5940 nM | 16700 nM | 9900 nM | 11100 nM | 78000 nM | 77100 nM | 4.65 | 7.84 | 6.99 | – | – | – | – | – | –
